ATG4B inhibitor = ATG4B protease inhibitors, primary screen, biochemical, fluorescence, uHTS. Cysteine protease ATG4B (Homo sapiens), Q9Y4P1. ATG4B cleavage of LC3-PLA2, NBD-HPC fluorescence, 1 h. inhibition, % at 8.33 µM. 340,000 tested, 0.51% active. AID 504462, 2011; in the data active means inhibition above about 40%
Target sequence (Q9Y4P1 whole entry, looked up): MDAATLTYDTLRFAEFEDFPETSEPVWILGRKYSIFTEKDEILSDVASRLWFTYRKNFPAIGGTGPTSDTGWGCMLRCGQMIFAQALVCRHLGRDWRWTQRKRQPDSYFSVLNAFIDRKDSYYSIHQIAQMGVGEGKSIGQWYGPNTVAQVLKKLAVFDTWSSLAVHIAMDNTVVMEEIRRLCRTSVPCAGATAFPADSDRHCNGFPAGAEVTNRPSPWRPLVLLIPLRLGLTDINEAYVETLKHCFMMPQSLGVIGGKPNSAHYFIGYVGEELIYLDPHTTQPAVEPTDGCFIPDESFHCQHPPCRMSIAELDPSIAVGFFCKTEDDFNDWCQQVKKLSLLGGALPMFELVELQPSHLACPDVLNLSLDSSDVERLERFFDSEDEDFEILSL
HTRA1 inhibitor = HTRA1 serine protease inhibitors, primary screen, biochemical, fluorescence polarization, HTS | Q92743 | 340,000 tested, 0.5% active | recombinant HTRA1, FP-rhodamine activity-based probe | inhibition, % at 5.96 µM | AID 504803, 2011; in the data active means inhibition above about 36%
PRMT1 inh = PRMT1 methyltransferase inhibitors, primary screen, biochemical, fluorescence polarization | recombinant PRMT1, activity-based probe fluorescence polarization | AID 652257, 2013 | 370,000 tested, 1.3% active | inhibition, % at 2.79 µM;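 active means inhibition above about 21% made by adding two undisclosed values, limit read from the data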
mABHD4 FP = ABHD4 inhibitors, primary screen, biochemical, fluorescence polarization, mouse; 370,000 tested, 0.54% active; (Lyso)-N-acylphosphatidylethanolamine lipase (Mus musculus), Q8VD66; inhibition, % at 8.92 µM; purified mABHD4, FP-Rh probe fluorescence polarization; AID 720543, 2013;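 active means inhibition exceeding the mean over every tested compound plus 3 SD, cut at about 30% in these data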
Target sequence (Q8VD66 whole entry, looked up): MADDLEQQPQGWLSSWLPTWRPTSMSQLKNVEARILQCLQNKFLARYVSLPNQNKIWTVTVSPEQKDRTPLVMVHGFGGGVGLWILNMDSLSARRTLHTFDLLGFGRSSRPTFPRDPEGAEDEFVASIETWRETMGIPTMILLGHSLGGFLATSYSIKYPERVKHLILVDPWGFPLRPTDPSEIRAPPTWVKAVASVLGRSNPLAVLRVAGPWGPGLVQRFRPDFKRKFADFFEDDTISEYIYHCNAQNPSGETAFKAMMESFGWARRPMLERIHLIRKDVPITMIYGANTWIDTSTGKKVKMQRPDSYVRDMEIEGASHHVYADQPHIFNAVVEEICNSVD
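Test system: mouse ABHD4 enzyme, wild type. Reagent: FP-Rh fluorescent activity-based probe, added after compound pre-incubation. Timing: pre-incubation 45 min, probe exposure 60 min, at 25 °C. Technique: FP readout, ex 525 nm / em 598 nm. Benchmarks: high control S159A mutant with DMSO, low control median of compound wells.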
TCR-CD3 inh = inhibitors of human TCR-CD3 interaction, primary screen, biochemical, fluorescence, TAMRA-labeled TCR probe; inhibition, % at 9.4 µM; 360,000 tested, 0.37% active; AID 651800, 2012; in the data active means inhibition above about 19%;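 further: recombinant mutant TCR 2C K166C tagged with TAMRA read by polarization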
SIAE inh = human SIAE inhibitors, primary screen, biochemical, fluorescence polarization, FP-Rh probe, 1536-well HTS. 370,000 tested, 0.69% active. Sialate O-acetylesterase (Homo sapiens), Q9HAT2. inhibition, % at 9.66 µM. SIAE FP-Rh probe binding;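 active means inhibition above a cutoff: mean of compounds within the control limits plus 3 SD of those, cut at about 17% in these data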
PRMT1 inh conf = PRMT1 methyltransferase inhibitors, confirmation, biochemical, fluorescence polarization, triplicate; shares compounds with PRMT1 inh; recombinant His-PRMT1, activity-based probe fluorescence polarization; inhibition, % at 2.79 µM; 3,300 tested, 42% active; AID 687036, 2013;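 active means mean inhibition across replicates above the hit cutoff derived for the earlier primary screen, cut at about 22% in these data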
Large screens that a line does not name were inactive (follow-up assays come after a bar, where shown). Shown are actives, neighbours in structure and some others; about 2.9% of the full set was active somewhere.

CC(C)OC(=O)c1sc2nc(-c3ccccc3)ccc2c1N	none
COc1cc(OC)cc(N2C(=O)CC(N3CCC(C(=O)N4CCCCC4)CC3)C2=O)c1 (configuration not stated)	PRMT1 inh 78 | PRMT1 inh conf inactive
O=C(CSc1nnc(COc2ccccc2)n1-c1ccccc1)Nc1ccc(S(=O)(=O)Nc2nccs2)cc1	none (no result: ATG4B inhibitor, HTRA1 inhibitor, TCR-CD3 inh)
Cc1cc2cc(C=C(C#N)C#N)c(Cl)nc2cc1C	PRMT1 inh 86 | PRMT1 inh conf inactive
COc1cccc(/C=C2\SC(=O)N(CCC(=O)N3CCC(C(=O)O)CC3)C2=O)c1	PRMT1 inh 30 | PRMT1 inh conf inactive
Cc1cc(-c2n[nH]c(=S)n2N=Cc2cc(Br)ccc2F)n[nH]1	none (no result: ATG4B inhibitor, HTRA1 inhibitor, TCR-CD3 inh)
O=S1(=O)c2ccc(N3CCC[C@H]3CO)cc2O[C@H]2CCN1C2	none (no result: ATG4B inhibitor, HTRA1 inhibitor, TCR-CD3 inh)
O=C(O)c1ccc(-n2c(-c3cc(-c4ccco4)[nH]n3)n[nH]c2=S)cc1	PRMT1 inh 48.7 | PRMT1 inh conf inactive
Clc1ccc(-c2nc3nc4ccccc4nc3n2Cc2ccco2)cc1	PRMT1 inh 27.4 | PRMT1 inh conf inactive
CC(C)Oc1cccc(-c2n[nH]c(=S)n2N=Cc2cccc([N+](=O)[O-])c2)c1	PRMT1 inh 34 (no result: ATG4B inhibitor, HTRA1 inhibitor, TCR-CD3 inh) | PRMT1 inh conf 25
N#C/C(=C\c1ccncc1)c1nc2ccccc2o1	none (no result: HTRA1 inhibitor)
O=[N+]([O-])c1cccc(C(=S)N2CCN(c3ccccc3)CC2)c1	PRMT1 inh 35 | PRMT1 inh conf inactive
COc1ccc(N2C(=O)CC(NC3CC3)C2=O)cc1 (configuration not stated)	PRMT1 inh 31.7 | PRMT1 inh conf inactive
C/C=C\C=C/C(=O)Nc1cccc(C2=NOC3(C2)C[C@H](C(N)=O)N(C(=O)CC)C3)c1 (some centres not stated)	none
CN(C)c1ccc(CN(C(=O)/C=C/c2ccco2)C2CCS(=O)(=O)C2)cc1 (configuration not stated)	none (no result: HTRA1 inhibitor)
O=C1C=C(O)c2cccc3cccc1c23	PRMT1 inh 48 | PRMT1 inh conf inactive
O=C1c2ccccc2C(=O)N1c1ccccc1	none
Cc1ccc(-c2cc(-c3ccc(C)o3)nc(N)c2C#N)cc1	PRMT1 inh 58 | PRMT1 inh conf 79
CCCCCCN1CCS(=O)(=O)N(Cc2ccc(OC)cc2)C(C(=O)OC)C1 (configuration not stated)	none (no result: ATG4B inhibitor, HTRA1 inhibitor, TCR-CD3 inh)
CSc1cnn(Cc2ccccc2)c(=O)c1SCc1ccccc1	PRMT1 inh 74 | PRMT1 inh conf inactive
Cc1cccc(-c2cccc3c4c([nH]c23)[C@@H]2C[C@H](N(C)C(=O)Nc3ccccc3)[C@H]([C@H](C)O)C(=O)N2CC4)c1	none (no result: ATG4B inhibitor, HTRA1 inhibitor, TCR-CD3 inh)
O=C(/C=C/c1ccco1)NC(=S)Nc1cccc(C(=O)O)c1	PRMT1 inh 34 | PRMT1 inh conf 30
Cc1ccccc1NC(=O)c1sc2nc(N3CCOCC3)c3c(c2c1N)CCCC3	PRMT1 inh 42 | PRMT1 inh conf 41
O=C(O)Cn1cc(/C=N/Nc2ccc([N+](=O)[O-])cn2)c2ccccc21	PRMT1 inh 28 | PRMT1 inh conf inactive
COC(=O)C1=C(C)N(Cc2cccc(C(F)(F)F)c2)C(=NCc2cc(OC)c(OC)c(OC)c2)NC1c1cccc(Cl)c1 (configuration not stated)	none (no result: ATG4B inhibitor, HTRA1 inhibitor)
Cc1cccc2sc(NNC(=O)c3ccc4c(c3)OCCO4)nc12	PRMT1 inh 28 | PRMT1 inh conf inactive
O=C(CCCCCn1c(SCc2ccncc2)nc2ccccc2c1=O)NCc1ccco1	PRMT1 inh 46 | PRMT1 inh conf inactive
Cn1nnnc1SCC(=O)Nc1nc2c(s1)CCCC2	none
Cc1ccc(/C=c2\sc3nc(-c4ccco4)nn3c2=O)o1	none (no result: PRMT1 inh, mABHD4 FP, TCR-CD3 inh, SIAE inh)
Cc1nc(N2CCN(C(=O)C3CCCCC3)CC2)c2c3c(sc2n1)CCCC3	none (no result: ATG4B inhibitor, HTRA1 inhibitor, TCR-CD3 inh)
CCCCCCCCN1C(=O)[C@@H](CC(=O)N2CCC(c3ccccc3)CC2)C[C@@]2(C(=O)OC)C1=C[C@H](COCc1ccccc1)O[C@@H]2C	none (no result: ATG4B inhibitor, HTRA1 inhibitor, TCR-CD3 inh)
O=C1/C(=C/c2cccnc2)SC(=S)N1CC1CCCO1 (configuration not stated)	none
CC(=O)CSc1nc2c(c(=O)[nH]c(=O)n2C)n1Cc1cccc(Br)c1	PRMT1 inh 36 | PRMT1 inh conf inactive
O=S(=O)(NCC(c1ccccc1)N1CCC(O)CC1)c1ccc(Cl)cc1 (configuration not stated)	none
CC1CCN(C(=O)COC(=O)/C=C/c2ccc(Br)o2)CC1	PRMT1 inh 36 | PRMT1 inh conf inactive
O=C(CNS(=O)(=O)c1ccccc1)OCC(=O)c1ccc(Br)cc1	none
CCOC(=O)/C(O)=C(\C#N)c1nc2ccccc2[nH]1	none
CC(C)N1CC=C2C(C#N)=C(N)C(C#N)(C#N)C(c3ccccc3)C2C1 (configuration not stated)	PRMT1 inh 37 | PRMT1 inh conf 33
Cc1cc(C)cc(-n2c3nc4ccccc4nc3c3c(=O)n(Cc4ccco4)cnc32)c1	PRMT1 inh 52 | PRMT1 inh conf inactive
COC(=O)c1ccc(CN2C(=O)c3ccccc3S2(=O)=O)cc1	none
C=CCN1C(=O)[C@@H](CC(=O)N2CCOCC2)[C@]2(C(=O)OC)CCCCC=C12	none (no result: ATG4B inhibitor, HTRA1 inhibitor, TCR-CD3 inh)
c1ccc(-c2nc3c([nH]2)CCc2nonc2-3)cc1	none
N/C(=N\O)c1ccc(Oc2ccccc2Cl)c([N+](=O)[O-])c1	none
COc1cccc(NC(=O)CSc2ccc(-c3ccco3)nn2)c1	PRMT1 inh 42 | PRMT1 inh conf inactive
O=C(/C=C/c1ccco1)N(Cc1ccc(Cl)cc1)C1CCS(=O)(=O)C1 (configuration not stated)	PRMT1 inh 28 | PRMT1 inh conf inactive
Cc1cccc(C)c1Nc1n[nH]c(=S)s1	PRMT1 inh 32 (no result: ATG4B inhibitor) | PRMT1 inh conf inactive
COc1cc2c(c(OC)c1)[C@H](/C=C/c1ccccc1)[C@@H]([C@H](O)CO)OC2	none (no result: ATG4B inhibitor, HTRA1 inhibitor, TCR-CD3 inh)
Cc1cccc(-c2cccc3c4c([nH]c23)[C@@H]2C[C@H](N(C)C(=O)c3cccc(Cl)c3)[C@H]([C@H](C)O)CN2CC4)c1	none (no result: ATG4B inhibitor, HTRA1 inhibitor, TCR-CD3 inh)
Cc1ccc(CNC(=O)Nc2ccccc2)cc1	none
COc1ccc(C(C)c2cn(C)c3ccccc23)cc1 (configuration not stated)	none (no result: ATG4B inhibitor, HTRA1 inhibitor, TCR-CD3 inh)
COc1cc(C(=O)CCN2CCC(c3ccccc3)C2)cc(OC)c1OC (configuration not stated)	PRMT1 inh 32 | PRMT1 inh conf inactive
